Source: ChEMBL document CHEMBL2429855, “Efforts toward broadening the spectrum of arylomycin antibiotic activity” (Bioorg Med Chem Lett, 2013)
Converted amounts (≈) assume the structure as drawn.

Columns and labels:
[1] = test system: Escherichia coli; test: Antibacterial activity against wild type Escherichia coli MG1655 assessed as growth inhibition after 22 hrs by broth microdilution method; format: functional; conditions: K-12 substr. MG1655, 22 h
Method in brief: (§1)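 MIC by broth microdilution against wild-type S. epidermidis RP62A, MSSA 8325, MRSA USA300 and E. coli MG1655. Also tested: S. aureus 8325 and E. coli MG1655 mutants made sensitive by mutating the resistance-conferring SPase Pro residue, an lptD hyperpermeable E. coli (outer membrane permeable to large molecules), and an E. coli combining lptD with SPase sensitization.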

[2] = test system: Staphylococcus aureus; test: Antibacterial activity against Staphylococcus aureus 8325 harboring spsB (P29S) mutation assessed as growth inhibition after 22 hrs by broth microdilution method; format: functional; conditions: NCTC 8325, 22 h; method in brief: as §1
[3] = target: T1, Signal peptidase IB (Staphylococcus aureus, UniProt P0A070); test: Binding affinity to Staphylococcus aureus type-1 signal peptidase using decanoyl-LSSPAYNO2A-ADKabzPD and decanyol-LTPTAYNO2A-ASKKabzDD as substrate by fluorescence assay
T1 sequence (P0A070 whole entry): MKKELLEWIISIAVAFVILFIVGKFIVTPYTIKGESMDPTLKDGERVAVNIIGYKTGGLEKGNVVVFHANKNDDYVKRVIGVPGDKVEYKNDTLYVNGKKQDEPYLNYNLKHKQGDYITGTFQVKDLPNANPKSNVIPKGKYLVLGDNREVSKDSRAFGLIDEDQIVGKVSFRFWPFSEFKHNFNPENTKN

[4] = test system: Escherichia coli; test: Antibacterial activity against Escherichia coli MG1655 harboring lptD mutation assessed as growth inhibition after 22 hrs by broth microdilution method; format: functional; conditions: K-12 substr. MG1655, 22 h; method in brief: as §1
[5] = test system: Escherichia coli; test: Antibacterial activity against Escherichia coli MG1655 harboring lptD lepB (P84L) mutation assessed as growth inhibition after 22 hrs by broth microdilution method; format: functional; conditions: K-12 substr. MG1655, 22 h; method in brief: as §1
[6] = test system: Escherichia coli; test: Antibacterial activity against Escherichia coli MG1655 harboring lepB (P84L) mutation assessed as growth inhibition after 22 hrs by broth microdilution method; format: functional; conditions: K-12 substr. MG1655, 22 h; method in brief: as §1
[7] = target: Signal peptidase I (Escherichia coli K-12, UniProt P00803); test: Binding affinity to Escherichia coli type-1 signal peptidase lepB using decanoyl-LSSPAYNO2A-ADKabzPD and decanyol-LTPTAYNO2A-ASKKabzDD as substrate by fluorescence assay
[8] = test system: Staphylococcus epidermidis; test: Antibacterial activity against wild type Staphylococcus epidermidis RP62A assessed as growth inhibition after 22 hrs by broth microdilution method; format: functional; method in brief: as §1
[9] = test system: Staphylococcus aureus; test: Antibacterial activity against wild type methicillin-resistant Staphylococcus aureus USA300 assessed as growth inhibition after 22 hrs by broth microdilution method; format: functional; conditions: USA300, 22 h; method in brief: as §1
[10] = test system: Staphylococcus aureus; test: Antibacterial activity against wild type methicillin-sensitive Staphylococcus aureus 8325 assessed as growth inhibition after 22 hrs by broth microdilution method; format: functional; conditions: NCTC 8325, 22 h; method in brief: as §1

SMILES | MIC [1] [µg/mL] | MIC [2] [µg/mL] | IC50 [3] [nM] | MIC [4] [µg/mL] | MIC [5] [µg/mL] | MIC [6] [µg/mL] | IC50 [7] [nM] | MIC [8] [µg/mL] | MIC [9] [µg/mL] | MIC [10] [µg/mL]
CCCCCCCCCCCCCCCC(=O)N(C)[C@H](CO)C(=O)N[C@H](C)C(=O)NCC(=O)N(C)[C@@H]1C(=O)N[C@@H](C)C(=O)N[C@H](C(=O)NCC=O)Cc2ccc(O)c(c2)-c2cc1ccc2OCCN | > 64 | 32 (≈ 33.2 µM) | 332 | > 64 | 0.06 (≈ 0.0622 µM) | 2 (≈ 2.07 µM) | 87 | 1 (≈ 1.04 µM) | > 64 | > 64
CCCCCCCCCCCCCCCC(=O)N(C)[C@H](CO)C(=O)N[C@H](C)C(=O)NCC(=O)N(C)[C@@H]1C(=O)N[C@@H](C)C(=O)N[C@H](C(=O)O)Cc2ccc(O)c(c2)-c2cc1ccc2OCCO | > 64 | 8 (≈ 8.65 µM) | 4220 | 16 (≈ 17.3 µM) | 0.02 (≈ 0.0216 µM) | 1 (≈ 1.08 µM) | 75.7 | 1 (≈ 1.08 µM) | > 64 | > 64
CCCCCCCCCCCCCCCC(=O)N(C)[C@H](CO)C(=O)N[C@H](C)C(=O)NCC(=O)N(C)[C@@H]1C(=O)N[C@@H](C)C(=O)N[C@H](C(=O)NCP(=O)(OC)OC)Cc2ccc(O)c(c2)-c2cc1ccc2O | > 64 | > 64 | > 20000 | > 64 | 2 (≈ 2 µM) | 64 (≈ 63.9 µM) | 20000 | 8 (≈ 7.98 µM) | > 64 | > 64
CCCCCCCCCCCCCCCC(=O)N(C)[C@H](CO)C(=O)N[C@H](C)C(=O)NCC(=O)N(C)[C@@H]1C(=O)N[C@@H](C)C(=O)N[C@H](C(=O)O)Cc2ccc(O)c(c2)-c2cc1ccc2O [ARYLOMYCIN C16] | > 64 | 4 (≈ 4.54 µM) | 1800 | 16 (≈ 18.2 µM) | 0.02 (≈ 0.0227 µM) | 0.5 (≈ 0.567 µM) | 70 | 0.25 (≈ 0.284 µM) | > 64 | > 64
CCCCCCCCCCCCCCCC(=O)N(C)[C@H](CO)C(=O)N[C@H](C)C(=O)NCC(=O)N(C)[C@@H]1C(=O)N[C@@H](C)C(=O)N[C@H](C(=O)NCC=O)Cc2ccc(O)c(c2)-c2cc1ccc2OP(=O)(OCc1ccccc1)OCc1ccccc1 | > 64 | 32 (≈ 27.1 µM) | 152 | 64 (≈ 54.1 µM) | 0.3 (≈ 0.254 µM) | 16 (≈ 13.5 µM) | 195 | 1 (≈ 0.846 µM) | > 64 | > 64
CCCCCCCCCCCCCCCC(=O)N(C)[C@H](CO)C(=O)N[C@H](C)C(=O)NCC(=O)N(C)[C@@H]1C(=O)N[C@@H](C)C(=O)N[C@H](C(=O)NCP(=O)(OCC)OCC)Cc2ccc(O)c(c2)-c2cc1ccc2O | > 64 | > 64 | > 19400 | > 64 | 2 (≈ 1.94 µM) | > 64 | > 19400 | 8 (≈ 7.77 µM) | > 64 | > 64
CCCCCCCCCCCCCCCC(=O)N(C)[C@H](CO)C(=O)N[C@H](C)C(=O)NCC(=O)N(C)[C@@H]1C(=O)N[C@@H](C)C(=O)N[C@H](C(=O)O)Cc2ccc(O)c(c2)-c2cc1ccc2OP(=O)(O)O | > 64 | > 64 | 1980 | 32 (≈ 33.3 µM) | 0.03 (≈ 0.0312 µM) | 1 (≈ 1.04 µM) | 146 | 0.3 (≈ 0.312 µM) | > 64 | > 64
CCCCCCCCCCCCCCCC(=O)N(C)[C@H](CO)C(=O)N[C@H](C)C(=O)NCC(=O)N(C)[C@@H]1C(=O)N[C@@H](C)C(=O)N[C@H](C(=O)NCP(=O)(O)O)Cc2ccc(O)c(c2)-c2cc1ccc2O | > 64 | > 64 | 16400 | > 64 | 0.1 (≈ 0.103 µM) | 4 (≈ 4.11 µM) | 842 | 8 (≈ 8.21 µM) | 64 (≈ 65.7 µM) | > 64
CCCCCCCCCCCCCCCC(=O)N(C)[C@H](CO)C(=O)N[C@H](C)C(=O)NCC(=O)N(C)[C@@H]1C(=O)N[C@@H](C)C(=O)N[C@H](C(=O)NCP(=O)(Oc2ccccc2)Oc2ccccc2)Cc2ccc(O)c(c2)-c2cc1ccc2O | > 64 | > 64 | > 17800 | > 64 | 8 (≈ 7.1 µM) | > 64 | > 17800 | > 64 | > 64 | > 64
CCCCCCCCCCCCCCCC(=O)N(C)[C@H](CO)C(=O)N[C@H](C)C(=O)NCC(=O)N(C)[C@@H]1C(=O)N[C@@H](C)C(=O)N[C@H](C(=O)NCC=O)Cc2ccc(O)c(c2)-c2cc1ccc2OCCO | > 64 | 8 (≈ 8.28 µM) | 63.1 | 16 (≈ 16.6 µM) | 0.03 (≈ 0.031 µM) | 2 (≈ 2.07 µM) | 9.31 | 2 (≈ 2.07 µM) | 64 (≈ 66.2 µM) | > 64
CCCCCCCCCCCCCCCC(=O)N(C)[C@H](CO)C(=O)N[C@H](C)C(=O)NCC(=O)N(C)[C@@H]1C(=O)N[C@@H](C)C(=O)N[C@H](CC(=O)NCC=O)Cc2ccc(O)c(c2)-c2cc1ccc2O | > 64 | > 64 | > 21400 | > 64 | 2 (≈ 2.14 µM) | > 64 | 1010 | 32 (≈ 34.2 µM) | > 64 | > 64
CCCCCCCCCCCCCCCC(=O)N(C)[C@H](CO)C(=O)N[C@H](C)C(=O)NCC(=O)N(C)[C@@H]1C(=O)N[C@@H](C)C(=O)N[C@H](C(=O)NCC=O)Cc2ccc(O)c(c2)-c2cc1ccc2O | > 64 | 8 (≈ 8.68 µM) | 53.1 | > 64 | 0.06 (≈ 0.0651 µM) | 4 (≈ 4.34 µM) | 16.3 | 2 (≈ 2.17 µM) | 16 (≈ 17.4 µM) | > 64
CCCCCCCCCCCCCCCC(=O)N(C)[C@H](CO)C(=O)N[C@H](C)C(=O)NCC(=O)N(C)[C@@H]1C(=O)N[C@@H](C)C(=O)N[C@H](C(=O)O)Cc2ccc(O)c(c2)-c2cc1ccc2OCCN | > 64 | 4 (≈ 4.33 µM) | 3460 | 4 (≈ 4.33 µM) | 0.004 (≈ 0.00433 µM) | 0.5 (≈ 0.541 µM) | 55.2 | 0.1 (≈ 0.108 µM) | 32 (≈ 34.6 µM) | > 64
